Source: BindingDB's records for doi:10.1021/jm00080a008 (Merck Sharp and Dohme Research Laboratories, 1992)

Experiments:
[1] = target: T1, Myeloperoxidase (Homo sapiens, UniProt P05164); assay: ChEBML_223053
T1 sequence (P05164 whole entry): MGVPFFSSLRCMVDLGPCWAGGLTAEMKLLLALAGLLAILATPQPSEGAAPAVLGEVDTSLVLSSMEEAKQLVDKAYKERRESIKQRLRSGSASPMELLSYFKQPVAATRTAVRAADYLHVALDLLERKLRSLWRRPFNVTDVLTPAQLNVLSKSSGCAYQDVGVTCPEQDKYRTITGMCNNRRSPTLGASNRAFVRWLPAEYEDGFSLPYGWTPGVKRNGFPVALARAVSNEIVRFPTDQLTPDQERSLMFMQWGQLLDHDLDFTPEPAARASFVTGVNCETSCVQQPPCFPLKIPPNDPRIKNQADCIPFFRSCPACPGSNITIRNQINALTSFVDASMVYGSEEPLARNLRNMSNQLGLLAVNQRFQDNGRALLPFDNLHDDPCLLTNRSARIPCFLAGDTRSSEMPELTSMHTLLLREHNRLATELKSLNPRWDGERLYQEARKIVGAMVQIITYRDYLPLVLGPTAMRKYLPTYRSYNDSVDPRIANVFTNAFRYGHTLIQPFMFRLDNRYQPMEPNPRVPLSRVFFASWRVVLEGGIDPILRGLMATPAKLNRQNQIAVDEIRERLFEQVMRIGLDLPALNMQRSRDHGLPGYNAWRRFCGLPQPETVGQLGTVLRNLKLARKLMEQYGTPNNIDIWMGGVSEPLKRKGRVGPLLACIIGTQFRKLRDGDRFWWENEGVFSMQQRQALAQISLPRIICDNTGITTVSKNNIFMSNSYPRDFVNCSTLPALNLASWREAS
Procedure: (§1) Compound was tested for the induction of nonspecific myeloperoxidase (MPO) release

[2] = target: T1, Myeloperoxidase; assay: as §1
Summary of the method: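 Freshly isolated human PMN (Ficoll-Hypaque, erythrocytes lysed with NH4Cl/EDTA/KHCO3), 4×10^5/mL in HBSS. Preincubated with compound or 1% aqueous DMSO 20 min at 37 °C, then cytochalasin B (5 μg/mL final) 5 min. Stimulated 5 min at 37 °C with C5a or fMLF, or no stimulus for nonspecific release. MPO read with dimethoxybenzidine/H2O2 at pH 6.0, azide-quenched at 2 min, A450. Duplicate or triplicate.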

| EC50 [1] [µM] | EC50 [2] [µM] | Compound |
| --- | --- | --- |
| < 3 | – | Cc1cc(N)c2cc(NC(=O)Nc3ccc4nc(C)cc(N)c4c3)ccc2n1 [Aminoquinuride] |
| – | < 3 | Cc1cc(N)c2cc(NC(=O)/C=C/c3ccccc3Cl)ccc2n1 [MLS000737665] |
